By inhibition is commonly meant the change of the read-out against control, counted positive when it falls.

The source made the active and inactive calls. No cut-off for these calls is given here.

Experiment [1] deals with MCF7. The experiment can be described thus: Cytotoxicity against human MCF7 cells assessed as cell survival at 20 ug/ml after 72 hrs by sulforhodamine B method. The note with it: MCF7, 72 h, read-out: Activity. It counts as functional. In short, it runs like this: (§1)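 Sulforhodamine B assay. KB or MCF7 cells plated with samples and held 72 h at 37 °C, 5% CO₂. Fixed 1 h in 10% trichloroacetic acid, stained with 0.4% SRB in 1% acetic acid, dye taken up in 10 mM Tris.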
Background: Sulforhodamine B stains cellular protein and so reports cell mass.

The test system of experiment [2] is HEK293. Nature of the experiment: Inhibition of TNF-alpha-induced NF-kappaB activity expressed in HEK293 cells at 34 uM after 48 hrs by luciferase reporter gene assay relative to control. It counts as cell-based. The essentials: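 Stably transfected 293 cells carrying an NFκB response element–luciferase reporter, exposed to TNFα plus compound for 48 h, then assayed for luciferase. Activity expressed as % of TNFα-treated control. IC₅₀ from five serial dilutions, mean of two experiments.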
On the technique in general: A reporter such as luciferase makes a cellular process visible.

In experiment [3] the target is T1, Nitric oxide synthase, inducible (Mus musculus) (UniProt P29477).
T1 sequence (whole entry): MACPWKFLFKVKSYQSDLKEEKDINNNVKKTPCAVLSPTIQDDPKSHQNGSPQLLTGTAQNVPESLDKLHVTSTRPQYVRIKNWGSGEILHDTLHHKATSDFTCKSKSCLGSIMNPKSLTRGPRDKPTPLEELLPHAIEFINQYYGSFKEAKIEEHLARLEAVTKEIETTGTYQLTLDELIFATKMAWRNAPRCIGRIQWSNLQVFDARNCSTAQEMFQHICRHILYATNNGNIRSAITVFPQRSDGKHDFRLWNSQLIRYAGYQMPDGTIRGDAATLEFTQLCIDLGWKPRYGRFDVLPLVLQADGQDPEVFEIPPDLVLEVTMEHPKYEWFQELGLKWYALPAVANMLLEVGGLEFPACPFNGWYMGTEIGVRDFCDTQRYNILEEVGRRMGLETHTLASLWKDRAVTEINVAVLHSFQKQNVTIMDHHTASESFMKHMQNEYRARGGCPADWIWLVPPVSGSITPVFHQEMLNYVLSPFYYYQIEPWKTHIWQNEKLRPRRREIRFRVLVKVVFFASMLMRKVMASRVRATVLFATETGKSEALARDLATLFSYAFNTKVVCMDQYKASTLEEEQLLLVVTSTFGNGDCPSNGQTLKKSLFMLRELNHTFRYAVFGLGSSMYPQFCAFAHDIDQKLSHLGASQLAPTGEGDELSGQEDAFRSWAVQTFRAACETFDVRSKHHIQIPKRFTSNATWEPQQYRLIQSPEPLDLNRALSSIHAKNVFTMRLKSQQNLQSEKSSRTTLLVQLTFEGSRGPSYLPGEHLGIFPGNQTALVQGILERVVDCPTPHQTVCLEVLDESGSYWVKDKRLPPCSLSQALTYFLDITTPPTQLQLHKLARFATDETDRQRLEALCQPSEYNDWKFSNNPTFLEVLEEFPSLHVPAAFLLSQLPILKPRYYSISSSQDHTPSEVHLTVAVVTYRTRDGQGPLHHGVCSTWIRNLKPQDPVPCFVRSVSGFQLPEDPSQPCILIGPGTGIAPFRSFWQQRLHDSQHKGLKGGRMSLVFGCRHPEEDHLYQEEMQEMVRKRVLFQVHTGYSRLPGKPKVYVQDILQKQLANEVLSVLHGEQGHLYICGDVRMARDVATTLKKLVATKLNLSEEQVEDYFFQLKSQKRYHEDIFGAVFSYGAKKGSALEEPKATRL
Nature of the experiment: Inhibition of iNOS-mediated nitric oxide production in mouse RAW 264.7 cells at 34 uM pretreated 30 mins measured after 20 hrs by Griess reaction method relative to control. Format: cell-based. The essentials: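 RAW 264.7 macrophages seeded at 1 × 10⁵ cells/well for 24 h. Compounds in phenol red-free DMEM added 30 min before LPS (1 μg/mL), then 20 h further incubation. Nitrite in medium measured by Griess reagent at 540 nm against a sodium nitrite standard curve; inhibition at 34 μM.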
Background: Griess reagent forms a coloured azo dye with nitrite.

Experiment [4] in a line: Antioxidant activity assessed as DPPH scavenging activity at 340 uM after 30 mins. Format: functional.
The target in experiment [5] is T2, Prostaglandin G/H synthase 1 (Ovis aries) (UniProt P05979).
T2 sequence (whole entry): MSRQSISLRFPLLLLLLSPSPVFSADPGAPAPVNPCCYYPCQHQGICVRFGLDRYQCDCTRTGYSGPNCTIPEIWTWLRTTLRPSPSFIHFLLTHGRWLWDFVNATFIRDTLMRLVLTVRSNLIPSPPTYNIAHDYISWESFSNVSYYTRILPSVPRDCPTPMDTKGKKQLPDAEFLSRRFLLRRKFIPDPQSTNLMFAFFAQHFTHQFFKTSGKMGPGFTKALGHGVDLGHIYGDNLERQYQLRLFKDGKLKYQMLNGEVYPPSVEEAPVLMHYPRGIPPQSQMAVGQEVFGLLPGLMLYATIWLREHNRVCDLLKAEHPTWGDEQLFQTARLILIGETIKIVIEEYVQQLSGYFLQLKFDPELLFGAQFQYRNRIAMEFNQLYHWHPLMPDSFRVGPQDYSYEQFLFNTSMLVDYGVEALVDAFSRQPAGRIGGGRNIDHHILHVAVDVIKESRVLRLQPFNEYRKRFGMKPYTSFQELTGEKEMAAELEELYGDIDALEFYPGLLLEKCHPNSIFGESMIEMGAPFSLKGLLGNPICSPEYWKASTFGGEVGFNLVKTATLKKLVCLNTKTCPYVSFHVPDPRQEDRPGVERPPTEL
The experiment can be described thus: Inhibition of sheep seminal vesicles COX1 assessed as PGE2 production at 34 uM after 10 mins by ELISA relative to control. In short, it runs like this: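 Sheep seminal vesicle COX-1; reaction started with arachidonic acid, 10 min at room temperature, stopped with 27.8 μM indomethacin. PGE₂ quantified by competitive ELISA (PGE₂-acetylcholinesterase tracer, Ellman's reagent, 412 nm) against a PGE₂ standard curve. Result as % of solvent control; IC₅₀ from dose-response curves.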

The nature of experiment [6]: Antioxidant activity assessed as nitric oxide scavenging activity at 60 uM. Format: functional. In short, it runs like this:
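Compounds diluted tenfold in PBS and incubated with sodium nitroprusside (final compound 60 μM, SNP 5 mM) for 3 h at room temperature. Nitrite measured by Griess reagent, absorbance 540 nm. % inhibition given as average of triplicates ± standard deviation.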

Experiment [7] concerns KB. The experiment can be described thus: Cytotoxicity against human KB cells assessed as cell survival at 20 ug/ml after 72 hrs by sulforhodamine B method. Format: functional. The following applies: read-out: Activity. In short, it runs like this: as §1
The subject of experiment [8] is RAW264.7. Nature of the experiment: Inhibition of LPS-induced COX2 expression in mouse RAW264.7 cells at 34 uM treated 15 mins before LPS challenge measured after 18 hrs by immunoblotting. It counts as functional, cell-based. In short, it runs like this:
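RAW 264.7 cells pretreated with samples 15 min, then LPS 1 μg/mL for 18 h. Lysates (30 μg protein) run on 8% SDS-PAGE, transferred to PVDF, probed with primary and HRP secondary antibodies, ECL detection. β-actin internal control; band density quantified relative to the LPS-only control; duplicate experiment.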

Experiment [9] addresses NAD(P)H dehydrogenase [quinone] 1 (Mus musculus) (UniProt Q64669). The experiment can be described thus: Induction of quinone reductase 1 in mouse Hepa 1c1c7 cells assessed as drug level required to double enzyme activity by MTT assay.

NAD(P)H dehydrogenase [quinone] 1 (Mus musculus), sequence (Q64669 whole entry): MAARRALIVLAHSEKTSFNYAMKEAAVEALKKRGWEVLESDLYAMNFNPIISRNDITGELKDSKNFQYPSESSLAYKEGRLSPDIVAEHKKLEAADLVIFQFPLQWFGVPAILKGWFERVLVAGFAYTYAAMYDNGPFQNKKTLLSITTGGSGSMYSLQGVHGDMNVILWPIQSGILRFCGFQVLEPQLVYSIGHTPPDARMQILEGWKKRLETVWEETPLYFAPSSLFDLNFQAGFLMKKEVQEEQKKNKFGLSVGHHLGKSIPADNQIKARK

Take `O=S(=O)([O-])Oc1ccc(/C=C/c2cc(OS(=O)(=O)[O-])cc(OS(=O)(=O)[O-])c2)cc1.[K+].[K+].[K+]`: the viability at 20 µg/mL amounted to 107% in experiment [1] and 78.1% in experiment [7]. For the same molecule, the results for the inhibition in experiment [2], in experiment [4] and in experiment [5] were 36.7%, 0.4% and 37.8%, respectively. The result in [3] was inactive. The Activity in [6] was 1.6%. Also, the inhibition result in experiment [8] was “inactive”. In addition, in experiment [9], the CD was > 11.7 µM.
With `O=S(=O)([O-])Oc1cc(/C=C/c2ccc(O)cc2)cc(OS(=O)(=O)[O-])c1.[K+].[K+]`, the viability at 20 µg/mL in experiment [1] came to 97.2%; in [7] it was 84.2%. For the same molecule, the inhibition in [2] worked out at 42.5%; in experiment [4], 14.5%; in experiment [5] it was 30.9%. Also, in experiment [3], the result was inactive. For the same molecule, the Activity in experiment [6] is 1.2%. In addition, in experiment [8], the inhibition entry was “inactive”. The CD in [9] was > 10.1 µM.
In the case of `O=S(=O)([O-])Oc1ccc(/C=C/c2cc(O)cc(O)c2)cc1.[K+]`, the viability at 20 µg/mL in [1] turned out to be 103%; in experiment [7] it was 108%. Further, the inhibition was 64% in [2], 42.8% in experiment [4] and 63.2% in experiment [5]. Further, in experiment [3], the result was inactive. Also, the Activity in experiment [6] was 10.3%. Besides, the inhibition entry in experiment [8] is “inactive”. In [9], the CD is > 6.9 µM.
As to `O=S(=O)([O-])Oc1cc(O)cc(/C=C/c2ccc(O)cc2)c1.[K+]`, the results for the viability at 20 µg/mL in experiment [1] and in [7] were 51.7% and 70.3%, respectively. The inhibition in experiment [2] amounted to 33%; in experiment [4], 68%; in experiment [5] it was 74.3%. Besides, the outcome in experiment [3] was inactive. In addition, the Activity in experiment [6] worked out at 24.7%. Also, the inhibition result in experiment [8] was “inactive”. Also, in experiment [9], the CD was found to be 2.6 µM.

These data come from ChEMBL document CHEMBL1177719 (J Med Chem, 2010).
